Results: ChEMBL document CHEMBL2163220 (J Med Chem, 2012)
Calls of active or inactive are those of the source. The calls are words filed in the database; no cut-off is given here.

Experiments:
Format in all cases: functional, cell-based
[1] = target: T1, Progesterone receptor (Homo sapiens) (UniProt P06401); experiment: Antagonist activity at progesterone receptor in human PC3 cells assessed as reduction in R5020-inducedreceptor transactivation at 1 uM by luciferase reporter gene assay; details: PC-3
T1 sequence (whole entry): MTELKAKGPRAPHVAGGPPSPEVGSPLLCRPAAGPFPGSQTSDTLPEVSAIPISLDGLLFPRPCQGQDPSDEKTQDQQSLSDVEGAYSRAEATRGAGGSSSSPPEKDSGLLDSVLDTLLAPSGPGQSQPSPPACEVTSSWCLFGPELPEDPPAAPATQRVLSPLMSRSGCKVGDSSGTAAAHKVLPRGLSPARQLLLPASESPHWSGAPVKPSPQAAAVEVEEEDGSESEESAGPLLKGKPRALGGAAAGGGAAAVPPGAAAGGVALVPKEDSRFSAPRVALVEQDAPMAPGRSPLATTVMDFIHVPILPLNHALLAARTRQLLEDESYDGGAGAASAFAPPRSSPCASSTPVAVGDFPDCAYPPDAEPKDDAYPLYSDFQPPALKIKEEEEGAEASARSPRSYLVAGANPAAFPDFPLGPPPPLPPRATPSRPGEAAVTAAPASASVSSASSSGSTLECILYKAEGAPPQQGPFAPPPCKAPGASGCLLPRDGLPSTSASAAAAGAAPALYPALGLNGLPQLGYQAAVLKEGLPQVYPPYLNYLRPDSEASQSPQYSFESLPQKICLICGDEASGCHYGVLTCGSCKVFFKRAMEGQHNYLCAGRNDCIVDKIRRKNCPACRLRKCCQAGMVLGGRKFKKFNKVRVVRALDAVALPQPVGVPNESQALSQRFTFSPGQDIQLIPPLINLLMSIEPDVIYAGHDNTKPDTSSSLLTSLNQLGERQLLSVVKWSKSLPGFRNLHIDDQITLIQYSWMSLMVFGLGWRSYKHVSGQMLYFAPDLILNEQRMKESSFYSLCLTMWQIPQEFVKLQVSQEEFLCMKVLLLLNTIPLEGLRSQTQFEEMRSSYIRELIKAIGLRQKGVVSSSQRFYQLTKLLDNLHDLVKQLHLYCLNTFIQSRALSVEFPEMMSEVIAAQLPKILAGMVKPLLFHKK
How it was run: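 PC-3 cells lack detectable PR, so they were cotransfected with a PR expression plasmid and the MMTV-luc reporter. Compound tested at 1 μM, alone or against transactivation induced by 10 nM R5020. Read-out was luciferase reporter activity.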

[2] = system: T2, Androgen receptor (Homo sapiens), P10275 [W742C]; experiment: Antagonist activity at androgen receptor W741C mutant expressed in human PC3 cells assessed as reduction in DHT-induced receptor transactivation at 0.1 to 1 uM by luciferase reporter gene assay; details: PC-3
T2 sequence (whole entry): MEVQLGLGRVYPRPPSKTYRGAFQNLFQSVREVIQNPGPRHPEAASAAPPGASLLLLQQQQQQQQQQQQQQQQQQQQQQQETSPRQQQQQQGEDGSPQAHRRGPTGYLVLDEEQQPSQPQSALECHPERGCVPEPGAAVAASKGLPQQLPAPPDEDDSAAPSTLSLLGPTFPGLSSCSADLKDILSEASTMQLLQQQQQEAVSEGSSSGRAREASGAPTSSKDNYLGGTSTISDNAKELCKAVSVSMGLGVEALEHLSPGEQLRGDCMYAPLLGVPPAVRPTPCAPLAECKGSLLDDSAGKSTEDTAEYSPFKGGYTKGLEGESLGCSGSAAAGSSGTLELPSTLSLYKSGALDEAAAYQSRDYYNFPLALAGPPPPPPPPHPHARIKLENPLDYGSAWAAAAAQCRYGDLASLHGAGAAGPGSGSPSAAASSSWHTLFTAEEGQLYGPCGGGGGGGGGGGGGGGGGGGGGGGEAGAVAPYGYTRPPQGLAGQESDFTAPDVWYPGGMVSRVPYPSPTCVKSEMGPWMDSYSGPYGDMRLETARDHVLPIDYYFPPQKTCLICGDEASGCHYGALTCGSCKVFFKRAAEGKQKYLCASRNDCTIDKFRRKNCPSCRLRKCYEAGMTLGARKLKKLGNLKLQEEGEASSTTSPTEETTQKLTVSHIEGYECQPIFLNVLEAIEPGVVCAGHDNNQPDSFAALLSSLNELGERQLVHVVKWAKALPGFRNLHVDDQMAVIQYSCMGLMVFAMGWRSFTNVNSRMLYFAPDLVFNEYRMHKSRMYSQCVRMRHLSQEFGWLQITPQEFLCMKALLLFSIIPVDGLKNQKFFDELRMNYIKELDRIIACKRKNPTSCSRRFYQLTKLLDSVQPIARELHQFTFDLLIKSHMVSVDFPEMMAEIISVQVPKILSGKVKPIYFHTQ
How it was run: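 Full-length wild-type or mutant AR plasmid transiently transfected into PC-3 cells with MMTV-luc and Renilla luciferase reporters. Cells treated with DMSO vehicle or compound at 0.1 and 1 μM, alone or with 0.1 nM DHT. Luciferase read as relative luciferase units. Run in triplicate.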

[3] = Cytotoxicity against human C4-2B cells incubated for 72 hrs by MTT assay; details: LNCaP C4-2B
How it was run: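 MTT assay run across a panel of prostate cancer cell lines.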

Cc1coc2c1C(=O)C(=O)c1c-2ccc2c1CCCC2(C)C [TANSHINONE IIA]
Activity [1]: inactive
Activity [2]: Active
IC50 [3]: 400 nM
